In ChEMBL document CHEMBL1158955, “Biologically active metabolites from Xenorhabdus spp., Part 1. Dithiolopyrrolone derivatives with antibiotic activity” (1991):
Converted amounts (≈) assume the structure as drawn.

Key:
Helicoverpa punctigera [1] = test: Insecticidal activity in Heliothis punctigera assessed as mortality at 37.5 ug.cm'-2 by larval feeding assay; type: functional
Summary of the method: (§1)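 Artificial diet set in 24-well plates to 1 cm depth; 30 μl of test material in DMSO spread over the surface, with DMSO-only controls. After drying, one first-instar Heliothis punctigera larva placed per well, 16 wells per dose, and each well closed with a polypropylene ball. Held 7 days at 28°, then scored for mortality and survivors weighed; LC50 derived by probit analysis.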

Helicoverpa punctigera [2] = test: Insecticidal activity in Heliothis punctigera assessed as mortality by larval feeding assay; type: functional; summary of the method: as §1
Helicoverpa punctigera [3] = test: Insecticidal activity in Heliothis punctigera assessed as mortality at 150 ug.cm'-2 by larval feeding assay; type: functional; summary of the method: as §1
Salmonella typhimurium = test: Antimicrobial activity against Salmonella Typhimurium BTA 438 after 18 hrs by broth dilution method; type: functional, Salmonella enterica subsp. enterica serovar Typhimurium; details: Salmonella enterica, BTA 438, 18 h
Summary of the method: (§2)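 Broth dilution in TS broth in 24-well dishes. Compound dissolved in DMSO and diluted from a starting concentration of 2.5%. Inocula were grown from fresh TS agar plates in TS broth at 37° to A525 0.5, then diluted 10^-4. Incubation was 37° for 18 h. Turbidity was read by eye and confirmed by plating onto TS agar. MIC is the last dilution giving ≤20 colonies.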

Proteus mirabilis = test: Antimicrobial activity against Proteus mirabilis BTA 585 after 18 hrs by broth dilution method; type: functional; details: BTA 585, 18 h; summary of the method: as §2
Shigella sonnei = test: Antimicrobial activity against Shigella sonnei BTA 431 after 18 hrs by broth dilution method; type: functional; details: BTA 431, 18 h; summary of the method: as §2
Bacillus cereus = test: Antimicrobial activity against Bacillus cereus BTA 432 after 18 hrs by broth dilution method; type: functional; details: BTA 432, 18 h; summary of the method: as §2
Staphylococcus aureus = test: Antimicrobial activity against Staphylococcus aureus ATCC 6538P after 18 hrs by broth dilution method; type: functional; summary of the method: as §2
Pseudomonas aeruginosa = test: Antimicrobial activity against Pseudomonas aeruginosa BTA 429 after 18 hrs by broth dilution method; type: functional; details: BTA 429, 18 h; summary of the method: as §2
Escherichia coli = test: Antimicrobial activity against Escherichia coli K88 BTA 430 after 18 hrs by broth dilution method; type: functional; details: K88 BTA 430, 18 h; summary of the method: as §2
Micrococcus luteus = test: Antimicrobial activity against Micrococcus luteus BTA 433 after 18 hrs by broth dilution method; type: functional; details: BTA 433, 18 h; summary of the method: as §2
Candida albicans = test: Antimicrobial activity against Candida albicans ATCC 10231 after 18 hrs by broth dilution method; type: functional; details: ATCC 10231, 18 h; summary of the method: as §2
Streptococcus pyogenes = test: Antimicrobial activity against Streptococcus pyogenes IMR-RNSH after 18 hrs by broth dilution method; type: functional; summary of the method: as §2
Helicoverpa punctigera [4] = test: Insecticidal activity in Heliothis punctigera assessed as weight reduction at 37.5 ug.cm'-2 relative to control; type: functional; design: scale not given: the % may be the effect or the level left
Summary of the method: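 Diet-surface feeding test. Molten artificial diet was poured 1 cm deep in 24-well plates, and test material in DMSO (30 μl) was spread on the surface; controls got DMSO only. Once dry, one first-instar H. punctigera larva was placed per well (16 wells per dose) and the well was capped. After 7 days at 28°, mortality was scored and surviving larvae were weighed.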

CC(C)CCCC(=O)Nc1c2sscc-2[nH]c1=O [XENORHABDIN 2]
Activity (Helicoverpa punctigera [1]): 18.8% | LC50 (Helicoverpa punctigera [2]): 59.5 ug.cm'-2 | Activity (Helicoverpa punctigera [3]): 100% | MIC (Salmonella typhimurium): > 100 µg/mL | MIC (Proteus mirabilis): > 100 µg/mL | MIC (Shigella sonnei): > 100 µg/mL | MIC (Bacillus cereus): 3.13 µg/mL (≈ 11 µM) | MIC (Staphylococcus aureus): 20 µg/mL (≈ 70.3 µM) | MIC (Pseudomonas aeruginosa): > 100 µg/mL | MIC (Escherichia coli): > 100 µg/mL | MIC (Micrococcus luteus): 0.156 µg/mL (≈ 0.549 µM) | MIC (Candida albicans): > 100 µg/mL | MIC (Streptococcus pyogenes): 1.25 µg/mL (≈ 4.4 µM) | Activity (Helicoverpa punctigera [4]): 64.7%
